Assay results taken from ChEMBL document CHEMBL1914395, “Design, synthesis, and biological evaluation of callophycin A and analogues as potential chemopreventive and anticancer agents” (Bioorg Med Chem, 2011).

Target: NAD(P)H dehydrogenase [quinone] 1 (Mus musculus) (UniProt Q64669)
Sequence (Q64669 whole entry): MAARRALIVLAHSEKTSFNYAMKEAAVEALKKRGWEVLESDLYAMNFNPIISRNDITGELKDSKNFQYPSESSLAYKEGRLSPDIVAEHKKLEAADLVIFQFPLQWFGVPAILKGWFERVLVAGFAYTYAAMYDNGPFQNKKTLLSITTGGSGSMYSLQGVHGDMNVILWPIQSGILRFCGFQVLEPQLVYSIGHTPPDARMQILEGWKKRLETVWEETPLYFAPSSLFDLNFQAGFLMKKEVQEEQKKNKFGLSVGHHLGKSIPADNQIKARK
Test: Induction of quinone reductase 1 activity in mouse Hepa-1c1c7 cells at 50 uM by MTT assay relative to untreated control
Format: cell-based
Settings: not given
Summary of the method: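 Hepa 1c1c7 murine hepatoma cells treated with compound at 50 μM. QR1 measured by NADPH-dependent, menadiol-mediated reduction of MTT to formazan. Protein measured by crystal violet staining of identical plates. Specific activity is nmol formazan per mg protein per min. Induction ratio is treated versus DMSO-treated control.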
`COC(=O)[C@@H]1Cc2c([nH]c3ccccc23)CN1C(=O)NC12CC3CC(CC(C3)C1)C2` showed a Ratio of 0.9.
In the case of `COC(=O)[C@H]1Cc2c([nH]c3ccccc23)CN1C(=O)NCCc1ccccc1`, the Ratio is reported as 1.5.
For `COC(=O)[C@H]1Cc2c([nH]c3ccccc23)CN1C(=O)NC1CCCCC1`, the Ratio was 1.

Tested on: MCF7
Test: Antiproliferative activity against human MCF7 cells after 72 hrs by SRB assay
Format: functional, cell-based
Settings: MCF7, 72 h
Summary of the method: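 MCF7 cells, 1 × 10^4 per well, plated directly onto compounds and incubated 72 h at 37°C, 5% CO2. Fixed with 10% TCA, stained with 0.4% SRB in 1% acetic acid. Bound dye dissolved in 10 mM Tris pH 10.0, absorbance read at 515 nm. Survival expressed relative to DMSO-treated controls.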
In the case of `COC(=O)[C@@H]1Cc2c([nH]c3ccccc23)CN1C(=O)NC12CC3CC(CC(C3)C1)C2`, the IC50 is reported as 36.9 µM.
For `COC(=O)[C@H]1Cc2c([nH]c3ccccc23)CN1C(=O)NCCc1ccccc1`, the IC50 was 27.7 µM.
`COC(=O)[C@H]1Cc2c([nH]c3ccccc23)CN1C(=O)NC1CCCCC1` showed an IC50 of 18.4 µM.

Tested on: HEK293
Test: Inhibition of TNF-alpha-induced NFkappaB activation in human HEK293 cells at 50 uM after 6 hrs by luciferase assay relative to control
Format: cell-based
Settings: not given
Summary of the method: (§1)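 Cells incubated 6 h with TNFα plus test compound, then luciferase activity measured. Results expressed as percent of TNFα-treated control. Screening concentration 50 μM.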
Compound `COC(=O)[C@@H]1Cc2c([nH]c3ccccc23)CN1C(=O)NC12CC3CC(CC(C3)C1)C2` has an inhibition of 60.7%.
For `COC(=O)[C@H]1Cc2c([nH]c3ccccc23)CN1C(=O)NCCc1ccccc1`, the inhibition was 81.7%.
With `COC(=O)[C@H]1Cc2c([nH]c3ccccc23)CN1C(=O)NC1CCCCC1` the inhibition was 20.9%.

Target: T1, Nitric oxide synthase, inducible (Mus musculus) (UniProt P29477)
T1 sequence (whole entry): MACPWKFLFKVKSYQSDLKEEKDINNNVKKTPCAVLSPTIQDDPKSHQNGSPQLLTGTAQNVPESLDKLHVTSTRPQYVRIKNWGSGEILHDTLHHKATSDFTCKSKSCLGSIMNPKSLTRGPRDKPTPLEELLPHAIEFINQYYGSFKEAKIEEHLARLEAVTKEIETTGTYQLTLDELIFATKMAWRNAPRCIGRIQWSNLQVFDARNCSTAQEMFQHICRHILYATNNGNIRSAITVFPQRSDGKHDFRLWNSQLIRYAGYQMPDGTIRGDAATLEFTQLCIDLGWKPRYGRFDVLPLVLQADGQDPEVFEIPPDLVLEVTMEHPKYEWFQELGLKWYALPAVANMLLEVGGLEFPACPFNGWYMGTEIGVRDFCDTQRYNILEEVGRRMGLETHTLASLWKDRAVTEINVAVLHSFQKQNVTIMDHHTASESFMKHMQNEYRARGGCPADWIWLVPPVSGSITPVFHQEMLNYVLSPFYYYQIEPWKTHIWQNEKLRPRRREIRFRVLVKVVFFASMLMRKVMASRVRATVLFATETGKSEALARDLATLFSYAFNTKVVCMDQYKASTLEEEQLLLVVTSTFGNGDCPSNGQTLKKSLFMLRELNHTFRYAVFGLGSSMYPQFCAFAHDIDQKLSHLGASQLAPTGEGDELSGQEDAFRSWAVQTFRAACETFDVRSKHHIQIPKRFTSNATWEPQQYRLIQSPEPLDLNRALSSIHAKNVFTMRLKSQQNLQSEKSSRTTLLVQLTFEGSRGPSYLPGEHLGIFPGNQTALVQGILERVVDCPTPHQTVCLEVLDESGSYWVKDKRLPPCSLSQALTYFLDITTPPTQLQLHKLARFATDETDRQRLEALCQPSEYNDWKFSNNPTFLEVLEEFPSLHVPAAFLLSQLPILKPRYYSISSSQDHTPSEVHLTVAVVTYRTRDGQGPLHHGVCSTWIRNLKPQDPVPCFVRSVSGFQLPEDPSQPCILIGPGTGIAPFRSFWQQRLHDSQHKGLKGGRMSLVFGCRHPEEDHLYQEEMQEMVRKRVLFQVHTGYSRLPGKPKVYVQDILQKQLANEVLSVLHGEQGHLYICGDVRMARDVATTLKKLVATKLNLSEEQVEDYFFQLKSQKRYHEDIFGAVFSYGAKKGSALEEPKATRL
Test: Inhibition of iNOS-mediated nitric oxide production in LPS-stimulated mouse RAW 264.7 cells at 50 uM pretreated 15 mins before LPS challenge measured after 20 hrs relative to control
Format: cell-based
Settings: not given
Summary of the method: (§2)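 RAW 264.7 cells cultured 24 h at 37°C, then given serially diluted compounds for 15 min before LPS (1 μg/mL) for 20 h. Nitrite in the medium measured with Griess reagent at 540 nm against a sodium nitrite standard curve. Cytotoxicity checked by SRB under the same conditions.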
Compound `COC(=O)[C@@H]1Cc2c([nH]c3ccccc23)CN1C(=O)NC12CC3CC(CC(C3)C1)C2` has an inhibition of 64.1%.
For `COC(=O)[C@H]1Cc2c([nH]c3ccccc23)CN1C(=O)NCCc1ccccc1`, the inhibition was 66.2%.
`COC(=O)[C@H]1Cc2c([nH]c3ccccc23)CN1C(=O)NC1CCCCC1` gave an inhibition of 55%.

Target: T2, Nitric oxide synthase, inducible (Mus musculus, UniProt P29477)
T2 sequence (P29477 whole entry): T1 sequence (whole entry)
Test: Inhibition of iNOS-mediated nitric oxide production in LPS-stimulated mouse RAW 264.7 cells pretreated 15 mins before LPS challenge measured after 20 hrs relative to control
Format: cell-based
Settings: not given
Summary of the method: as §2
In the case of `COC(=O)[C@@H]1Cc2c([nH]c3ccccc23)CN1C(=O)NC12CC3CC(CC(C3)C1)C2`, the IC50 is reported as 13.4 µM.
Work on `COC(=O)[C@H]1Cc2c([nH]c3ccccc23)CN1C(=O)NCCc1ccccc1` yielded an IC50 of 11 µM.
`COC(=O)[C@H]1Cc2c([nH]c3ccccc23)CN1C(=O)NC1CCCCC1` showed an IC50 of 41.6 µM.

Target: NAD(P)H dehydrogenase [quinone] 1 (Mus musculus) (UniProt Q64669)
Test: Induction of quinone reductase 1 activity in mouse Hepa-1c1c7 cells assessed as cell survival at 50 uM by MTT assay relative to control
Format: cell-based
Settings: not given
`COC(=O)[C@@H]1Cc2c([nH]c3ccccc23)CN1C(=O)NC12CC3CC(CC(C3)C1)C2` gave a Survival of 78.1%.
Compound `COC(=O)[C@H]1Cc2c([nH]c3ccccc23)CN1C(=O)NCCc1ccccc1` has a Survival of 51.7%.
For `COC(=O)[C@H]1Cc2c([nH]c3ccccc23)CN1C(=O)NC1CCCCC1`, the Survival was 71.8%.

Tested on: not listed separately
Test: Inhibition of TNF-alpha-induced NFkappaB activation in human HEK293 cells after 6 hrs by luciferase assay
Format: cell-based
Settings: HEK293, 6 h
Summary of the method: as §1
For `COC(=O)[C@@H]1Cc2c([nH]c3ccccc23)CN1C(=O)NC12CC3CC(CC(C3)C1)C2`, the IC50 was 10.2 µM.
`COC(=O)[C@H]1Cc2c([nH]c3ccccc23)CN1C(=O)NCCc1ccccc1` showed an IC50 of 13.3 µM.

Tested on: HEK293
Test: Inhibition of TNF-alpha-induced NFkappaB activation in human HEK293 cells assessed as cell survival at 50 uM after 6 hrs by luciferase assay relative to control
Format: cell-based
Settings: not given
`COC(=O)[C@@H]1Cc2c([nH]c3ccccc23)CN1C(=O)NC12CC3CC(CC(C3)C1)C2` showed a Survival of 139%.
In the case of `COC(=O)[C@H]1Cc2c([nH]c3ccccc23)CN1C(=O)NCCc1ccccc1`, the Survival is reported as 108%.
Compound `COC(=O)[C@H]1Cc2c([nH]c3ccccc23)CN1C(=O)NC1CCCCC1` has a Survival of 101%.

Target: T1, Nitric oxide synthase, inducible (Mus musculus)
Test: Inhibition of iNOS-mediated nitric oxide production in LPS-stimulated mouse RAW 264.7 cells assessed as cell survival at 50 uM pretreated 15 mins before LPS challenge measured after 20 hrs relative to control
Format: cell-based
Settings: not given
Summary of the method: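 RAW 264.7 cells were incubated at 37°C, 5% CO2 for 24 h. They were then exposed to compound for 15 min before LPS (1 μg/mL) was added for 20 h. Cytotoxicity was measured by SRB staining under the same conditions. Survival is expressed as % relative to vehicle-treated controls at 50 μM.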
`COC(=O)[C@@H]1Cc2c([nH]c3ccccc23)CN1C(=O)NC12CC3CC(CC(C3)C1)C2` showed a Survival of 66.7%.
For `COC(=O)[C@H]1Cc2c([nH]c3ccccc23)CN1C(=O)NCCc1ccccc1`, the Survival was 66.1%.
Compound `COC(=O)[C@H]1Cc2c([nH]c3ccccc23)CN1C(=O)NC1CCCCC1` has a Survival of 83.8%.

Target: T3, Aromatase (Homo sapiens, UniProt P11511)
T3 sequence (P11511 whole entry): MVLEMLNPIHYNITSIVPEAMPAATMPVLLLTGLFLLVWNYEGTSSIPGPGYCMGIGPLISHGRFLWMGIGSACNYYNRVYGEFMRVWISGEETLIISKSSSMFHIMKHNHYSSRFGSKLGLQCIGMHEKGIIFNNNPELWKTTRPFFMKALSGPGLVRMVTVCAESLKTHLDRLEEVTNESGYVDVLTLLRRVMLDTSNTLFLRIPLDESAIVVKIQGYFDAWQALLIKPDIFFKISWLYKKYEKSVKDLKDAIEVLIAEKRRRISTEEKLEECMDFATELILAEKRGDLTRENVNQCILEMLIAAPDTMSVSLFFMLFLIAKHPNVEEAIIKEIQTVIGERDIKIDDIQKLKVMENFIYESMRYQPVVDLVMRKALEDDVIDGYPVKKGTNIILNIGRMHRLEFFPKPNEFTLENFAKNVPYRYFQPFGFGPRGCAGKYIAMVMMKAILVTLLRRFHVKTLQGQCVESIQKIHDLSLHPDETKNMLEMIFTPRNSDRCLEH
Test: Inhibition of aromatase at 50 uM after 10 mins preincubation by plate reader relative to control
Settings: not given
Summary of the method: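 CYP19 enzyme. Compound pre-incubated 10 min with an NADPH-regenerating system (NADP+, glucose 6-phosphate, G6PDH, MgCl2, albumin) in 50 mM potassium phosphate pH 7.4. Enzyme and 0.4 μM dibenzylfluorescein substrate then added, 30 min at 37 °C. Quenched with 2 N NaOH and incubated a further 2 h at 37 °C. Fluorescence read at ex 485/em 530 nm. Compound tested at 50 μM.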
Compound `COC(=O)[C@@H]1Cc2c([nH]c3ccccc23)CN1C(=O)NC12CC3CC(CC(C3)C1)C2` has an inhibition at 50 µM of 30.3%.
In the case of `COC(=O)[C@H]1Cc2c([nH]c3ccccc23)CN1C(=O)NCCc1ccccc1`, the inhibition at 50 µM is reported as 24.6%.
`COC(=O)[C@H]1Cc2c([nH]c3ccccc23)CN1C(=O)NC1CCCCC1` showed an inhibition at 50 µM of 24.4%.

Tested on: MCF7
Test: Antiproliferative activity against human MCF7 cells assessed as survival at 50 uM after 72 hrs by SRB assay relative to control
Format: functional
Settings: MCF7, 72 h, read-out: Survival
Summary of the method: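 MCF7 cells (1 × 10^4 per well) were plated onto compound and kept at 37°C, 5% CO2 for 72 h. Cells were fixed in 10% TCA for 30 min and stained with 0.4% SRB in 1% acetic acid for 30 min. Bound dye was dissolved in 10 mM Tris (pH 10.0) and read at 515 nm. Survival is given as % of DMSO-treated controls, screened at 50 μM.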
`COC(=O)[C@@H]1Cc2c([nH]c3ccccc23)CN1C(=O)NC12CC3CC(CC(C3)C1)C2` gave a viability at 50 µM of 37.6%.
`COC(=O)[C@H]1Cc2c([nH]c3ccccc23)CN1C(=O)NCCc1ccccc1` gave a viability at 50 µM of 4.3%.
With `COC(=O)[C@H]1Cc2c([nH]c3ccccc23)CN1C(=O)NC1CCCCC1` the viability at 50 µM was 5.3%.
